Source: PubChem (several laboratories)
Sampled rows, rich in hits. Any-hit rate of the full collection: about 1.4%.
HNF4A DNA FP: change in binding of human HNF4 alpha to DNA; HNF4a-FITC DNA binding, fluorescence polarization, 1 h; activity change, % at 10 µM; hit rate 0.3% among 360,000; in the data active = activity change above about 30%, passing the limit was not always enough
Target sequence (P41235 whole entry, looked up): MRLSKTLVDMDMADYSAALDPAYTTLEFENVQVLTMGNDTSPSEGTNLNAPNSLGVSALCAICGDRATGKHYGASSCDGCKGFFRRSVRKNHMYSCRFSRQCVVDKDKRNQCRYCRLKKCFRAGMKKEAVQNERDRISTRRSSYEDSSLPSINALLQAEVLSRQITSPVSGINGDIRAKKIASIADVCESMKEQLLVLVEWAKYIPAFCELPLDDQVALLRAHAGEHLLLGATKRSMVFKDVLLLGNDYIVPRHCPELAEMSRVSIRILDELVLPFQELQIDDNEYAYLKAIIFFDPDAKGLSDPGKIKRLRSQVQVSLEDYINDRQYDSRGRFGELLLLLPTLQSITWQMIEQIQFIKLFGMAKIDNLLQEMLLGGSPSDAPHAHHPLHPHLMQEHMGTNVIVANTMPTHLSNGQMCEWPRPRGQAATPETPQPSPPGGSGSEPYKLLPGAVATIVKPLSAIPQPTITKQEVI
IDE cell activ: IDE (human) activation, cell-based | P14735 | HEK cells, FAbeta-B cleavage, fluorescence polarization; 0% vehicle, 100% cell-free pure enzyme wells | activation, % at 5.96 µM | hit rate 0.073% among 340,000 | AID 493087;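 active = activation above the mean of all tested compounds plus 3 SD, set per screening campaign, cut at about 17% in these data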
TPT1 inh: blocks Candida albicans tRNA 2'-phosphotransferase. recombinant caTPT1, FP RNA substrate dephosphorylation. inhibition, % at 5 µM. hit rate 0.81% among 300,000. AID 1962;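 active = inhibition above the mean of all tested compounds plus 3 SD, set per screening campaign, cut at about 24% in these data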
IDE inh: inhibitors of human insulin-degrading enzyme in cells; hit rate 0.41% among 320,000; inhibition, % at 5.59 µM; HEK cells, FAbetaB cleavage, fluorescence polarization; AID 434962; P14735;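 active = percent inhibition above the average of all tested compounds plus 3 SD, set per screening campaign, cut at about 16% in these data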;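 also: IDE supplied by intact live HEK cells; FP after avidin binding of uncleaved biotin substrate so inhibition keeps polarization high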
CSN deneddyl inh: blocks human CSN-mediated cullin deneddylation. Q92905. Purified CSN, SCF-Nedd8-OG deneddylation, fluorescence polarization. inhibition, % at 12.5 µM. hit rate 0.38% among 360,000;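 active = pattern-corrected inhibition above about 35%, with an unprinted fluorescence ratio check between 0.5 and 1.5, limit read from the data, passing the limit was not always enough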
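Material: purified human Csn5 enzyme expressed in HEK293T cells / Medium: Tris buffer pH 7.5, NaCl, DTT, Tween-20, trehalose, ovalbumin / Compound dosing: 12.5 µM single point / Schedule: 90 min incubation of compound, enzyme and substrate at room temperature / Signal: fluorescence polarization of the substrate / Control set: no-enzyme wells high, enzyme-with-substrate wells low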
caTPT1 confirm: confirmation of Candida albicans TPT1 inhibitors. shares compounds with TPT1 inh. recombinant caTPT1, fluorescence polarization, RNase T1 coupled. inhibition, % at 5 µM. hit rate 74% among 2,400. AID 2149;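 active = inhibition above the primary screen limit, the mean inhibition of all tested compounds plus 3 SD, cut at about 25% in these data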
RNase T1 inh: RNase T1 inhibition in TPT1 counter-screen; shares compounds with TPT1 inh; RNase T1 cleavage, fluorescence polarization, 1536-well; inhibition, % at 5 µM; hit rate 83% among 2,400; AID 2153;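 active = inhibition above the solvent-only control well mean plus 3 SD, limit set per screening run, cut at about 23% in these data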;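 also: inhibitors block cleavage so intact labeled substrate keeps polarization high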
Target sequence (P00651 whole entry, looked up): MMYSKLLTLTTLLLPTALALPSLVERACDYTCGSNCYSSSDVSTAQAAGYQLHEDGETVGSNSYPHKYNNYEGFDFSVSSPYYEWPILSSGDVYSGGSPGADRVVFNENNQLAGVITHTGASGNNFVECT
IDE inh confirm: confirmation of human insulin-degrading enzyme inhibitors in cells. hit rate 51% among 1,200. inhibition, % at 5.59 µM. HEK cells, FAbetaB cleavage, fluorescence polarization. shares compounds with IDE inh. AID 435028;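 active = mean inhibition across triplicate wells above the cutoff set by the earlier primary insulin-degrading enzyme screen, cut at about 16% in these data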
HEK cytotox: HEK cell cytotoxicity, counter-screen for IDE inhibitors; hit rate 28% among 1,200; AID 449730; HEK293 cytotoxicity, ATP luminescence; shares compounds with IDE inh; inhibition, % at 5.59 µM; in the data active = inhibition above about 22%
CSN5 deneddyl: validation of inhibitors of human CSN-mediated cullin deneddylation. shares compounds with CSN deneddyl inh. Csn5 deneddylation of SCF-Nedd8OG, fluorescence polarization, 90 min. inhibition, % at 16.6 µM. hit rate 62% among 540. AID 720654; in the data active = inhibition above about 50%
MMP2 cntr CSN: counter-screen for CSN deneddylation inhibitors: human MMP-2 inhibition | shares compounds with CSN deneddyl inh | recombinant MMP-2, FRET substrate fluorescence, 60 min | inhibition, % at 16.6 µM | hit rate 33% among 540 | AID 720655;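 active = corrected plate-normalized z-score of 5 or more, or -5 or less, or inhibition of 15% or more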
Thrombin counter: counter-screen for CSN deneddylation inhibitors: bovine thrombin inhibition; shares compounds with CSN deneddyl inh; bovine thrombin cleavage of Ub4-pepOG, fluorescence polarization; inhibition, % at 16.6 µM; hit rate 49% among 540;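 active = inhibition at or above a set limit, with a fluorescence interference ratio between 0.5 and a set maximum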
Each line names hits and unclear results; the compound was inactive in the other large screens (follow-up assays come after a bar, where shown).

Cc1cc(/C=C2\SC(=S)N(C)C2=O)c(C)n1-c1ccccc1O	TPT1 inh 147, IDE inh 27, CSN deneddyl inh 39 | caTPT1 confirm 147 | RNase T1 inh 142 | IDE inh confirm 29 | HEK cytotox 47 | CSN5 deneddyl 63 | MMP2 cntr CSN inactive | Thrombin counter 37
O=C1/C(=C\c2ccc(O)c(O)c2)N=C2CCCCCN12	TPT1 inh 27, CSN deneddyl inh 38 | caTPT1 confirm 45 | RNase T1 inh 47 | CSN5 deneddyl 69 | MMP2 cntr CSN inactive | Thrombin counter 45
COc1cc(/C=C2\SC(=S)N(NC(=O)c3ccc(O)c(OC)c3)C2=O)ccc1O	HNF4A DNA FP 59, TPT1 inh 35, IDE inh 109, CSN deneddyl inh 64 | caTPT1 confirm 44 | RNase T1 inh 58 | IDE inh confirm 89 | HEK cytotox inactive | CSN5 deneddyl 90 | MMP2 cntr CSN inactive | Thrombin counter 80
CC(C)N1CCc2c(sc(NC(=O)c3ccc4ccccc4c3)c2C(N)=O)C1	HNF4A DNA FP 63, TPT1 inh 96, CSN deneddyl inh 57 | caTPT1 confirm 90 | RNase T1 inh 96 | CSN5 deneddyl active | MMP2 cntr CSN inactive | Thrombin counter 48
O=C1NC(=Nc2ccccc2)S/C1=C\C=C\c1ccco1	TPT1 inh 24, CSN deneddyl inh 74 | caTPT1 confirm inactive | RNase T1 inh 34 | CSN5 deneddyl 80 | MMP2 cntr CSN inactive | Thrombin counter inactive
COc1cc(/C=C2/CC/C(=C/c3ccc(O)c(OC)c3)C2=O)ccc1O	HNF4A DNA FP 48, TPT1 inh 113, IDE inh 24, CSN deneddyl inh 47 | caTPT1 confirm 117 | RNase T1 inh 119 | IDE inh confirm 36 | HEK cytotox 32 | CSN5 deneddyl 62 | MMP2 cntr CSN inactive | Thrombin counter 72
COCCN1C(=O)CCC1(C)C(=O)NC1CCCC1 (stereo not drawn)	none (no result: IDE cell activ, TPT1 inh, IDE inh)
COc1cc(/C=C2\SC(=S)N(NS(=O)(=O)c3ccc(C)cc3)C2=O)ccc1O	TPT1 inh 30, IDE inh 72, CSN deneddyl inh 41 | caTPT1 confirm 36 | RNase T1 inh 48 | IDE inh confirm 161 | HEK cytotox inactive | CSN5 deneddyl 63 | MMP2 cntr CSN 15 | Thrombin counter 68
COc1ccc(-c2csc(NC(=O)CSc3nc(C)cs3)n2)cc1	none
Cn1cccc1/C=C1\SC(=S)N(NC(=O)c2ccccc2O)C1=O	HNF4A DNA FP 101, TPT1 inh 79, CSN deneddyl inh 55 | caTPT1 confirm 87 | RNase T1 inh 101 | CSN5 deneddyl 95 | MMP2 cntr CSN inactive | Thrombin counter 48
O=C(OCc1c(F)cccc1Cl)c1cc([N+](=O)[O-])ccc1N1CCOCC1	none
Cc1ccc(N=Cc2sc(O)c3ccccc23)cc1	TPT1 inh 142, IDE inh 36, CSN deneddyl inh 40 | caTPT1 confirm 111 | RNase T1 inh 109 | IDE inh confirm 57 | HEK cytotox inactive | CSN5 deneddyl 82 | MMP2 cntr CSN inactive | Thrombin counter 57
C[C@H](NC(=O)c1nc[nH]c1C(=O)N[C@@H](C)c1ccccc1)C(=O)OC(C)(C)C	none
Cc1cc(C(=O)O)ccc1-c1ccc(/C=C2\NC(=O)N(Cc3ccccc3Cl)C2=O)o1	none
Cc1c(CCC(=O)O)c(=O)n2c([nH]c3ccccc32)c1C#N	none
N=C1/C(=C\c2ccc(-c3cccc(C(=O)O)c3)o2)C(=O)N=C2SC=C(c3ccccc3)N12	TPT1 inh 66, CSN deneddyl inh 64 | caTPT1 confirm 82 | RNase T1 inh 92 | MMP2 cntr CSN 16 | Thrombin counter 29
CSCCC(c1nc2ccccc2[nH]1)n1c(-c2ccc3ncccc3c2)nc2ccccc21 (stereo not drawn)	none (no result: IDE cell activ, TPT1 inh, IDE inh)
CCCNC(=O)C[C@H]1CC[C@@H]2[C@H](COC[C@@H](O)CN2C(=O)c2ccccn2)O1	none (no result: IDE cell activ, TPT1 inh, IDE inh)
Cc1cc(/C=C2/SC(=S)N(c3cccc(Cl)c3)C2=O)c(C)n1-c1cccnc1	HNF4A DNA FP 43, TPT1 inh 114, CSN deneddyl inh 47 | caTPT1 confirm 88 | RNase T1 inh 99 | CSN5 deneddyl 128 | MMP2 cntr CSN inactive | Thrombin counter inactive
CCOC(=O)/C(=C/C=C1\Sc2cc(C)c(C)cc2N1CC)C(C)=O	none (no result: TPT1 inh, IDE inh)
CN(C)c1ccc(/C=C/C(=O)c2cccnc2)cc1	TPT1 inh 93, IDE inh 30, CSN deneddyl inh 49 | caTPT1 confirm 100 | RNase T1 inh 100 | IDE inh confirm 43 | HEK cytotox inactive | CSN5 deneddyl 52 | MMP2 cntr CSN -43 | Thrombin counter 45
O=C(N/N=C\c1c(O)ccc2ccccc12)c1ccc(S(=O)(=O)N2CCCCC2)cc1	HNF4A DNA FP 71, TPT1 inh 96, CSN deneddyl inh 96 | caTPT1 confirm 100 | RNase T1 inh 101 | CSN5 deneddyl 176 | MMP2 cntr CSN -44 | Thrombin counter inactive
CCN1CCc2c(sc(NC(=O)c3cc4ccccc4cc3OC)c2C(N)=O)C1	HNF4A DNA FP 37, TPT1 inh 46, CSN deneddyl inh 38 | caTPT1 confirm 40 | RNase T1 inh 46 | CSN5 deneddyl 56 | MMP2 cntr CSN inactive | Thrombin counter inactive
N#C/C(=C\c1ccc(N2CCCCC2)o1)C(N)=O	TPT1 inh active, IDE inh 32, CSN deneddyl inh 106 | caTPT1 confirm 171 | RNase T1 inh 164 | IDE inh confirm 50 | HEK cytotox inactive | CSN5 deneddyl 198 | MMP2 cntr CSN inactive | Thrombin counter inactive
Cc1cc(/C=N/Nc2ccc([N+](=O)[O-])cn2)c(C)n1-c1ccc(C(=O)O)cc1	TPT1 inh 54, CSN deneddyl inh 53 | caTPT1 confirm 68 | RNase T1 inh 79 | CSN5 deneddyl 90 | MMP2 cntr CSN inactive | Thrombin counter inactive
CCOc1cc(/C=C2\SC(=S)N(NC(=O)c3cccnc3)C2=O)ccc1O	HNF4A DNA FP 49, TPT1 inh 50, IDE inh 41, CSN deneddyl inh 36 (no result: IDE cell activ) | caTPT1 confirm 39 | RNase T1 inh 54 | IDE inh confirm 148 | HEK cytotox inactive | CSN5 deneddyl 58 | MMP2 cntr CSN inactive | Thrombin counter 36
NC(=O)c1ccc(NCC2CCCO2)c([N+](=O)[O-])c1 (stereo not drawn)	none
